# “And” between values parts separate entries of the source, which are not always exact repeats. Identical values can stand only once.
# Test system: HEK-293T
# Experiment: Multiplex assay against HEK293T
# Type: toxicity, cell-based
# Conditions: human
# Outline: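 With compound added, live cells were imaged on a CQ1 microscope at 37°C and 5% CO2; staining with Hoechst33342, BioTracker Green Microtubule Cytoskeleton Dye, MitoTracker Red and Annexin V Alexa Fluor 680 had been done at seeding. The CellPathfinder machine-learning gating scheme split cells into Hoechst high-intensity objects or normal cells, normal cells into healthy, pyknosed or fragmented nuclei, and pyknosed cells into mitotic or apoptotic. The tubulin, mitochondrial-mass and membrane-permeability phenotypes are per cents of healthy-nucleus cells.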
# [1] = 12 h, 1 µM, compound concentration 1 uM
# [2] = 12 h, 10 µM, compound concentration 10 uM
# [3] = 24 h, 1 µM, compound concentration 1 uM
# [4] = 24 h, 10 µM, compound concentration 10 uM
# [5] = 48 h, 1 µM, compound concentration 1 uM
# [6] = 48 h, 10 µM, compound concentration 10 uM
compound,measurement,setting,value
Cc1c(CC(=O)O)c2cccnc2n1Cc1ccc(S(C)(=O)=O)cc1C(F)(F)F [FEVIPIPRANT],Population Apoptotic (%),[1],27% and 41%
same,Population Fragmented Nuclei (%),[1],6% and 7%
same,Population Healthy Nuclei (%),[1],83% and 79%
same,Population Hoechst High Intensity Objects (%),[1],5% and 7%
same,Population Membrane Permeable-Phenotype (%),[1],0%
same,Population Mitochondria Different-Phenotype (%),[1],32% and 52%
same,Population Mitotic Cells (%),[1],72% and 58%
same,Population Normal (%),[1],94% and 92%
same,Population Pyknosed Nuclei (%),[1],9% and 12%
same,Population Tubulin-Different-Phenotype (%),[1],22% and 16%
same,Total Cell Count,[1],471 and 370
same,Population Apoptotic (%),[2],33% and 52%
same,Population Fragmented Nuclei (%),[2],5% and 11%
same,Population Healthy Nuclei (%),[2],80% and 75%
same,Population Hoechst High Intensity Objects (%),[2],6% and 10%
same,Population Membrane Permeable-Phenotype (%),[2],0%
same,Population Mitochondria Different-Phenotype (%),[2],46% and 66%
same,Population Mitotic Cells (%),[2],66% and 47%
same,Population Normal (%),[2],93% and 89%
same,Population Pyknosed Nuclei (%),[2],13% and 12%
same,Population Tubulin-Different-Phenotype (%),[2],29% and 32%
same,Total Cell Count,[2],417 and 303
same,Population Apoptotic (%),[3],22% and 43%
same,Population Fragmented Nuclei (%),[3],8% and 7%
same,Population Healthy Nuclei (%),[3],81% and 82%
same,Population Hoechst High Intensity Objects (%),[3],3% and 4%
same,Population Membrane Permeable-Phenotype (%),[3],1% and 0%
same,Population Mitochondria Different-Phenotype (%),[3],18% and 37%
same,Population Mitotic Cells (%),[3],77% and 56%
same,Population Normal (%),[3],96% and 95%
same,Population Pyknosed Nuclei (%),[3],10%
same,Population Tubulin-Different-Phenotype (%),[3],18% and 14%
same,Total Cell Count,[3],637 and 457
same,Population Apoptotic (%),[4],33% and 50%
same,Population Fragmented Nuclei (%),[4],8% and 9%
same,Population Healthy Nuclei (%),[4],80% and 81%
same,Population Hoechst High Intensity Objects (%),[4],5% and 11%
same,Population Membrane Permeable-Phenotype (%),[4],0%
same,Population Mitochondria Different-Phenotype (%),[4],31% and 44%
same,Population Mitotic Cells (%),[4],66% and 50%
same,Population Normal (%),[4],94% and 88%
same,Population Pyknosed Nuclei (%),[4],10% and 8%
same,Population Tubulin-Different-Phenotype (%),[4],20%
same,Total Cell Count,[4],499 and 334
same,Population Apoptotic (%),[5],16% and 20%
same,Population Fragmented Nuclei (%),[5],13% and 11%
same,Population Healthy Nuclei (%),[5],79% and 82%
same,Population Hoechst High Intensity Objects (%),[5],1% and 2%
same,Population Membrane Permeable-Phenotype (%),[5],2% and 0%
same,Population Mitochondria Different-Phenotype (%),[5],12% and 16%
same,Population Mitotic Cells (%),[5],83% and 79%
same,Population Normal (%),[5],98% and 97%
same,Population Pyknosed Nuclei (%),[5],7% and 6%
same,Population Tubulin-Different-Phenotype (%),[5],12% and 10%
same,Total Cell Count,[5],1065 and 713
same,Population Apoptotic (%),[6],29% and 45%
same,Population Fragmented Nuclei (%),[6],14%
same,Population Healthy Nuclei (%),[6],78% and 77%
same,Population Hoechst High Intensity Objects (%),[6],4% and 7%
same,Population Membrane Permeable-Phenotype (%),[6],0% and 1%
same,Population Mitochondria Different-Phenotype (%),[6],24% and 22%
same,Population Mitotic Cells (%),[6],70% and 55%
same,Population Normal (%),[6],95% and 92%
same,Population Pyknosed Nuclei (%),[6],7% and 8%
same,Population Tubulin-Different-Phenotype (%),[6],14% and 17%
same,Total Cell Count,[6],794 and 491
CCOC(=O)c1cnn(-c2ccc(NC(=O)C(Cl)=C(Cl)Cl)cc2)c1C(F)(F)F,Population Apoptotic (%),[1],11.04% and 11.54%
same,Population Fragmented Nuclei (%),[1],2.46% and 4.48%
same,Population Hoechst High Intensity Objects (%),[1],0.27% and 0%
same,Population Membrane Permeable-Phenotype (%),[1],0.49% and 0%
same,Population Mitochondria Different-Phenotype (%),[1],37.44% and 16.67%
same,Population Mitotic Cells (%),[1],88.96% and 88.46%
same,Population Normal (%),[1],99.73% and 100%
same,Population Pyknosed Nuclei (%),[1],42.08% and 77.61%
same,Total Cell Count,[1],367 and 134
same,Population Apoptotic (%),[2],29.28% and 34.92%
same,Population Fragmented Nuclei (%),[2],10.14% and 2.8%
same,Population Healthy Nuclei (%),[2],26.57% and 9.09%
same,Population Hoechst High Intensity Objects (%),[2],0.35% and 0%
same,Population Membrane Permeable-Phenotype (%),[2],1.32% and 0%
same,Population Mitochondria Different-Phenotype (%),[2],18.42% and 46.15%
same,Population Mitotic Cells (%),[2],70.72% and 65.08%
same,Population Normal (%),[2],99.65% and 100%
same,Population Pyknosed Nuclei (%),[2],63.29% and 88.11%
same,Total Cell Count,[2],287 and 143
same,Population Apoptotic (%),[3],14.69% and 14.29%
same,Population Fragmented Nuclei (%),[3],1.44% and 6.88%
same,Population Healthy Nuclei (%),[3],72.84% and 31.87%
same,Population Hoechst High Intensity Objects (%),[3],0.18% and 0%
same,Population Membrane Permeable-Phenotype (%),[3],2.47% and 1.96%
same,Population Mitochondria Different-Phenotype (%),[3],18.02% and 7.84%
same,Population Mitotic Cells (%),[3],85.31% and 85.71%
same,Population Normal (%),[3],99.82% and 100%
same,Population Pyknosed Nuclei (%),[3],25.72% and 61.25%
same,Population Apoptotic (%),[4],63.22% and 90.58%
same,Population Fragmented Nuclei (%),[4],11.84% and 6.41%
same,Population Healthy Nuclei (%),[4],12.77% and 5.13%
same,Population Hoechst High Intensity Objects (%),[4],3.6% and 0%
same,Population Membrane Permeable-Phenotype (%),[4],0%
same,Population Mitochondria Different-Phenotype (%),[4],29.27% and 37.5%
same,Population Normal (%),[4],96.4% and 100%
same,Population Pyknosed Nuclei (%),[4],75.39% and 88.46%
same,Population Tubulin-Different-Phenotype (%),[4],29.27% and 37.5%
same,Total Cell Count,[4],333 and 156
same,Population Fragmented Nuclei (%),[5],2.62% and 2.05%
same,Population Healthy Nuclei (%),[5],85.68% and 49.74%
same,Population Hoechst High Intensity Objects (%),[5],0.22% and 0%
same,Population Membrane Permeable-Phenotype (%),[5],5.07% and 1.03%
same,Population Mitochondria Different-Phenotype (%),[5],16.62% and 27.84%
same,Population Mitotic Cells (%),[5],94.87% and 81.91%
same,Population Normal (%),[5],99.78% and 100%
same,Population Apoptotic (%),[6],53.58% and 95.86%
same,Population Fragmented Nuclei (%),[6],14.99% and 9.58%
same,Population Healthy Nuclei (%),[6],8.65% and 3.59%
same,Population Hoechst High Intensity Objects (%),[6],1.42% and 0.6%
same,Population Membrane Permeable-Phenotype (%),[6],0%
same,Population Mitochondria Different-Phenotype (%),[6],43.33% and 100%
same,Population Normal (%),[6],98.58% and 99.4%
same,Population Pyknosed Nuclei (%),[6],76.37% and 86.83%
same,Population Tubulin-Different-Phenotype (%),[6],23.33% and 66.67%
same,Total Cell Count,[6],352 and 168

# Source: ChEMBL document CHEMBL5724801, “EUbOPEN Chemogenomics Library - Multiplex” (2024)
